Results taken from article PMC11605122 (Nature Communications, 2024).

Experiments:
[1] = cumulative food intake; assay type: in vivo, mouse; conditions: DIO mice, H + G49, 72 h, versus vehicle
[2] = plasma insulin; assay type: in vivo, mouse; conditions: DIO mice
In short: (§1)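 Plasma ALT was read with Reflotron strips and plasma TGs by colorimetric assay. Serum FGF21 and plasma adiponectin and insulin were measured by ELISA.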

[3] = plasma adiponectin; assay type: in vivo, mouse; conditions: DIO mice, 24 h post-injection
In short: as §1

[4] = system: eWAT, iWAT, BAT; assay: PKA Thr197 and HSL Ser660 phosphorylation; assay type: in vivo, mouse; conditions: DIO mice, G49
In short: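 Tissue lysates were cleared twice at 98,560 × g for 40 min at 4 °C; protein was measured by BCA. After transfer, loading was checked with Ponceau. Membranes were blocked with 6% skimmed milk in TBS-0.05% Tween-20 for 2 h at RT, then incubated with primary antibodies overnight at 4 °C.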

[5] = TUNEL analysis of eWAT; assay type: in vivo, mouse; conditions: 6 h post-G49
In short: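 Paraffin-embedded eWAT sections were stained with a fluorimetric DeadEnd TUNEL kit, mounted in fluorescent medium and imaged by confocal microscopy.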

[6] = F4/80 and TH immunostaining of eWAT; assay type: in vivo, mouse; conditions: G49, 6 h
[7] = intrahepatic triglyceride content; assay type: in vivo, mouse; conditions: DIO mice
[8] = liver-to-body weight ratio; assay type: in vivo, mouse; conditions: DIO mice, G49, 6 h
[9] = system: liver Cd11b+Ly6g+ cells; assay: liver neutrophils; assay type: in vivo, mouse; conditions: DIO mice, G49
In short: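 Liver non-parenchymal cells underwent ACK red-cell lysis (5 min, RT) and were washed in HBSS. They were stained 20 min at RT with CD45-FITC, CD11b-PECy7 and Ly6G-PE, then acquired on a FACSCanto II.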

[10] = system: primary mouse hepatocytes; assay: fatty acid oxidation and Cpt1a in primary mouse hepatocytes; assay type: cell-based; conditions: 500 nM G49, 16 h
In short: (§2)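 Primary hepatocytes came from non-fasted male C57BL/6J mice fed HFD for 12 weeks, with or without in vivo treatment, by two-step collagenase perfusion. Cells were spun at 60 × g, purified on isotonic Percoll (1:1) at 230 × g and seeded on collagen. They were cultured 24 h at 37 °C, 5% CO2 before exposure to the test compound.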

[11] = system: primary mouse hepatocytes; assay: FGF21 release and gene expression in primary hepatocytes; assay type: cell-based; conditions: 500 nM G49, 16 h
In short: as §2

[12] = system: primary mouse hepatocytes; assay: insulin-induced AKT Ser473 phosphorylation in hepatocytes; assay type: cell-based; conditions: pre-treatment with G49
In short: as §2

[13] = system: BAT, eWAT, iWAT; assay: UCP1 and TH protein; assay type: in vivo, mouse
[14] = system: brown adipocytes; assay: OCR in differentiated brown adipocytes; assay type: cell-based, mouse; conditions: G49, 16 h
In short: (§3)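 Brown preadipocytes were immortalised by retroviral SV40 Large T (20% FBS, 8 μg/mL polybrene, 48 h) at 70–80% confluence. Differentiation began with 2 days in induction medium (0.5 μM dexamethasone, 0.5 mM IBMX, indomethacin, 1 μM rosiglitazone).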

[15] = system: brown adipocytes; assay: lipolysis in brown adipocytes; assay type: cell-based, mouse; conditions: G49, brown adipocytes, 500 nM, 4 h
[16] = system: brown adipocytes; assay: thermogenic gene expression and UCP1 in brown adipocytes; assay type: cell-based, mouse; conditions: G49, brown adipocytes
In short: as §3

[17] = system: brown adipocytes; assay: brown adipocytes treated with serum of G49-treated mice; assay type: cell-based, mouse; conditions: serum from mice receiving G49 for 72 h
In short: as §3

[18] = system: POMC neurons, arcuate nucleus; assay: cFos-positive POMC neurons in ARC; assay type: in vivo, mouse; conditions: DIO mice
In short: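 Brain slices were blocked 2 h at RT in PBS with 1% BSA and 0.1% Triton X-100. They were incubated overnight at 4 °C with anti-POMC and anti-c-Fos, then with secondary antibodies in 1% BSA/PBS for 2 h at RT, protected from light.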

In the case of “HSQGTFTSDYSKYLEEEAVRLFIC (40 kDa PEG) WLMNT-amide acetate salt [G49]”, the “inhibition of cumulative food intake” value [1] is reported as 28.30 ± 2.61%, the plasma insulin ([2]; G49 + ATGLi, 6 h) is reported as “plasma insulin was partly reduced” and the “peak in insulin secretion” value ([2]; G49 + Ex9-39, 6 h) is reported as “Ex9-39 totally abolished this increase”. The “peak in insulin secretion” value ([2]; G49 + GCGRant, 6 h) was “partially blocked by the GCGRant”, the “plasma insulin, early” value ([2]; G49, 6 h) was “a rise in plasma insulin” and the “plasma adiponectin, early” value [3] was “increase in adiponectin was observed as early as 24 h post-injection”. The “PKA/HSL phosphorylation (lipolytic molecular signature)” value ([4]; BAT) was “not in brown adipose tissue (BAT)”, the “PKA/HSL phosphorylation (lipolytic molecular signature)” value ([4]; iWAT) was “also found in iWAT” and the TUNEL positive cells [5] was “presence of TUNEL positive cells”. The “F4/80 and TH positive immune cells” value [6] was “F4/80 and Tyrosine Hydroxylase (TH) positive immune cells were found in some eWAT areas”, the hepatic lipid overload ([7]; G49 + GCGRant, 6 h) was “hepatic lipid overload and ALT elevation were not observed” and the liver triglycerides ([7]; G49, time course) was “elevated at 3–12 h post-injection, peaking at 6 h”. For the same sequence, the liver-to-body weight ratio [8] was “an increase in lipid accumulation analyzed by H&E and oil-red O staining of liver sections, liver-to-body weight ratio, and alanine aminotransferase (ALT) activity”, the hepatic neutrophil infiltration [9] was “an increase in hepatic neutrophil infiltration” and the “Cpt1a mRNA and FAO” value [10] was “increased Cpt1a mRNA levels and FAO”. The “FGF21 release and Sir2 expression” value [11] was “increased FGF21 levels released to the culture medium and Sir2 expression”, the “insulin-induced AKT Ser473 phosphorylation” value [12] was “increased insulin sensitivity manifested by elevations in insulin-induced AKTSer473 phosphorylation” and the UCP1 protein ([13]; Adipoq−/− mice, G49) was “no increase in UCP1 protein levels was found”. For the same sequence, the “UCP1 expression in BAT” value ([13]; DIO mice, G49 + ATGLi, 72 h) was “suppression of G49 effects on UCP1 expression and BAT temperature”, the “UCP1 protein in BAT” value ([13]; DIO mice, G49 + GCGRant) was “did not present an increase in UCP1 protein levels” and the “UCP1 and TH protein in BAT” value ([13]; DIO mice, G49, 1 week) was “increase in thermogenic-related genes (Cpt1b, Dio2, CoxIVi1, Ucp1, Th, Fgf21) and protein levels of UCP1 and TH in BAT”. For the same sequence, the “UCP1 protein in BAT” value ([13]; FGF21Alb-KO mice, G49, 1 week) was “a lower effect of G49 in increasing in UCP1 protein levels in BAT”, the “UCP1 protein in BAT” value ([13]; FGF21Alb-KO mice, G49 plus recombinant murine FGF21) was “markedly increased UCP1 protein levels and BAT temperature” and the “UCP1 and TH protein” value ([13]; eWAT, G49, 1 week) was “higher UCP1 and TH protein content”. For the same sequence, the UCP1 protein ([13]; iWAT, G49, 1 week) was “a similar improvement was found”, the mitochondrial respiration [14] was “an increase in mitochondrial respiration” and the lipolysis [15] was “up-regulated lipolysis”. For the same sequence, the “thermogenic gene expression and UCP1 protein” value [16] was “up-regulated lipolysis, thermogenic gene expression (Ucp1, Ppargc1a, Sir2) and UCP1 protein levels in BA”, the “Ucp1 mRNA and UCP1 protein” value [17] was “increased Ucp1 mRNA and UCP1 protein levels” and the “activated POMC neurons, 1 week” value ([18]; G49, 1 week) was “percentage of activated POMC neurons was reduced”. For the same sequence, the “cFos-positive POMC neurons, early” value ([18]; G49, after first injection) was “increase in cFos-positive POMC neurons”.
